{
  "source": "ChEMBL document CHEMBL1130338",
  "about": "“(E)- and (Z)-7-arylidenenaltrexones: synthesis and opioid receptor radioligand displacement assays” (J Med Chem, 1997)",
  "key": {"[1]": {"molecular_target": "Kappa-type opioid receptor (Cavia porcellus, UniProt P41144)", "sequence (P41144 whole entry)": "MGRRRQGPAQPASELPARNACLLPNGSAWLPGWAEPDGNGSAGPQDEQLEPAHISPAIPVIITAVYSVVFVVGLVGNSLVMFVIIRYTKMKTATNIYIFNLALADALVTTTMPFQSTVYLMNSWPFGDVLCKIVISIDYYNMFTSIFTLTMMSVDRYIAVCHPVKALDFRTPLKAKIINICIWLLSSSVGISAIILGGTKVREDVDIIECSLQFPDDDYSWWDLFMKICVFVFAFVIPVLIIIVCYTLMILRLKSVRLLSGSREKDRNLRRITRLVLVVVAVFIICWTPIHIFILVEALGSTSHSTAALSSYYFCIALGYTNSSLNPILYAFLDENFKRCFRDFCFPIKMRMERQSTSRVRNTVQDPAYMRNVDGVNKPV", "assay": "Binding affinity was determined in a crude membrane preparation from guinea pig brain by displacement of [3H]U-69593 from Opioid receptor kappa 1", "type": "cell membranes", "in_short": "(§1)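 Guinea pig brain (less cerebellum) homogenized in 0.05 M Tris pH 7.4, pelleted at 25000g (4 °C, 20 min), stored in 0.32 M sucrose at –70 °C. Diluted 1:60, giving 0.8–1.5 mg protein/mL. Radioligands at 1.0 nM ([3H]DAMGO μ, [3H]DPDPE δ, [3H]U69,593 κ). Test ligand in duplicate at nine concentrations, 1.0–1000 nM. Nonspecific binding with 10 μM naloxone. Incubated 60 min at 25 °C, then filtered and counted. Ki from IC50 via Cheng–Prusoff using KD measured in this homogenate.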"}, "[2]": {"molecular_target": "Opioid receptors; mu & delta (UniProt P41143+P35372)", "sequence (P35372 whole entry, looked up)": "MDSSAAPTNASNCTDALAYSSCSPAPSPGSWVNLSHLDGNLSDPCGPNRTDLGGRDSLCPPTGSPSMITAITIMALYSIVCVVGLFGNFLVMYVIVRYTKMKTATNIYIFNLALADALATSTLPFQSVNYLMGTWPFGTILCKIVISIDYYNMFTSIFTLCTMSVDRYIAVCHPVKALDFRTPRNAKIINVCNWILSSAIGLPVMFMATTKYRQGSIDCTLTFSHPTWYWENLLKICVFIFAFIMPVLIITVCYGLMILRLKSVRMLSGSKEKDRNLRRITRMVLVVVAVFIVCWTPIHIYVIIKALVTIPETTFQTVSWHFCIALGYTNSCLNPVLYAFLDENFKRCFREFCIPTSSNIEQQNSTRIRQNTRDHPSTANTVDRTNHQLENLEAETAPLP", "sequence (P41143 whole entry, looked up)": "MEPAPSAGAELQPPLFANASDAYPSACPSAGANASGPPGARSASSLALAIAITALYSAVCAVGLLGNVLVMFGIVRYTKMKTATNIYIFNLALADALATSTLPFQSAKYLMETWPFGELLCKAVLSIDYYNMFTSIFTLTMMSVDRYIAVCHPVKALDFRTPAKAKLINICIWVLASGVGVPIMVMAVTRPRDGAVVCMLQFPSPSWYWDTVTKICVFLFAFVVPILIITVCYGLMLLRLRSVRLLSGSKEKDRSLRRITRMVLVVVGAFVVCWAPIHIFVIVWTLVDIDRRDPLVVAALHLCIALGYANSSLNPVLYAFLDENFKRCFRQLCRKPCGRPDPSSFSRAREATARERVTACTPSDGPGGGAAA", "assay": "Selectivity ratio measured in terms of delta opioid receptor to the mu opioid receptor", "type": "protein assay", "settings": "Cavia porcellus"}, "Mu-type opioid receptor": {"molecular_target": "Mu-type opioid receptor (Cavia porcellus, UniProt P97266)", "sequence (P97266 whole entry)": "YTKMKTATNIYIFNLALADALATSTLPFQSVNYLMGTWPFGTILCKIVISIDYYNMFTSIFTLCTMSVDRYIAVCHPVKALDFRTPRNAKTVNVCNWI", "assay": "Binding affinity was determined in a crude membrane preparation from guinea pig brain by displacement of [3H]DAMGO from Opioid receptor mu 1", "type": "cell membranes", "in_short": "as §1"}},
  "data": [
    {"molecule": "O=C1/C(=C/c2cccc3ccccc23)C[C@@]2(O)[C@H]3Cc4ccc(O)c5c4C2(CCN3CC2CC2)[C@H]1O5", "values": [
      {"measurement": "Ki", "setting": "[1]", "value": 120, "unit": "nM"},
      {"measurement": "Selectivity ratio", "setting": "[2]", "value": 7.5},
      {"measurement": "Ki", "setting": "Mu-type opioid receptor", "value": 36, "unit": "nM"}
    ]},
    {"molecule": "O=C1/C(=C\\c2ccc(-c3ccccc3)cc2)C[C@@]2(O)[C@H]3Cc4ccc(O)c5c4C2(CCN3CC2CC2)[C@H]1O5", "values": [
      {"measurement": "Ki", "setting": "[1]", "value": 400, "unit": "nM"},
      {"measurement": "Selectivity ratio", "setting": "[2]", "value": 4.2},
      {"measurement": "Ki", "setting": "Mu-type opioid receptor", "value": 210, "unit": "nM"}
    ]},
    {"molecule": "O=C1/C(=C\\c2ccccc2)C[C@@]2(O)[C@H]3Cc4ccc(O)c5c4[C@@]2(CCN3CC2CC2)[C@H]1O5", "values": [
      {"measurement": "Ki", "setting": "[1]", "value": 34, "unit": "nM"},
      {"measurement": "Selectivity ratio", "setting": "[2]", "value": 8.6},
      {"measurement": "Ki", "setting": "Mu-type opioid receptor", "value": 33, "unit": "nM"}
    ]},
    {"molecule": "O=C1/C(=C\\c2c3ccccc3cc3ccccc23)C[C@@]2(O)[C@H]3Cc4ccc(O)c5c4C2(CCN3CC2CC2)[C@H]1O5", "values": [
      {"measurement": "Ki", "setting": "[1]", "value": 100, "unit": "nM"},
      {"measurement": "Selectivity ratio", "setting": "[2]", "value": 14},
      {"measurement": "Ki", "setting": "Mu-type opioid receptor", "value": 34, "unit": "nM"}
    ]},
    {"molecule": "O=C1/C(=C/c2ccccc2)C[C@@]2(O)[C@H]3Cc4ccc(O)c5c4[C@@]2(CCN3CC2CC2)[C@H]1O5", "note": "[BNTX]", "values": [
      {"measurement": "Ki", "setting": "[1]", "value": 48, "unit": "nM"},
      {"measurement": "Selectivity ratio", "setting": "[2]", "value": 4},
      {"measurement": "Ki", "setting": "Mu-type opioid receptor", "value": 26, "unit": "nM"}
    ]},
    {"molecule": "O=C1/C(=C\\c2cccc3ccccc23)C[C@@]2(O)[C@H]3Cc4ccc(O)c5c4C2(CCN3CC2CC2)[C@H]1O5", "values": [
      {"measurement": "Ki", "setting": "[1]", "value": 37, "unit": "nM"},
      {"measurement": "Selectivity ratio", "setting": "[2]", "value": 15},
      {"measurement": "Ki", "setting": "Mu-type opioid receptor", "value": 11, "unit": "nM"}
    ]},
    {"molecule": "O=C1/C(=C/c2ccc(-c3ccccc3)cc2)C[C@@]2(O)[C@H]3Cc4ccc(O)c5c4C2(CCN3CC2CC2)[C@H]1O5", "values": [
      {"measurement": "Ki", "setting": "[1]", "value": 190, "unit": "nM"},
      {"measurement": "Selectivity ratio", "setting": "[2]", "value": 0.6},
      {"measurement": "Ki", "setting": "Mu-type opioid receptor", "value": 50, "unit": "nM"}
    ]},
    {"molecule": "CC(C)CN1CCC23c4c5ccc(O)c4O[C@H]2C(=O)/C(=C\\c2ccc4ccccc4c2)C[C@@]3(O)[C@H]1C5", "values": [
      {"measurement": "Selectivity ratio", "setting": "[2]", "value": 3}
    ]},
    {"molecule": "O=C1/C(=C/c2ccc3ccccc3c2)C[C@@]2(O)[C@H]3Cc4ccc(O)c5c4C2(CCN3CC2CC2)[C@H]1O5", "values": [
      {"measurement": "Ki", "setting": "[1]", "value": 74, "unit": "nM"},
      {"measurement": "Selectivity ratio", "setting": "[2]", "value": 0.6},
      {"measurement": "Ki", "setting": "Mu-type opioid receptor", "value": 23, "unit": "nM"}
    ]},
    {"molecule": "O=C1/C(=C/c2c3ccccc3cc3ccccc23)C[C@@]2(O)[C@H]3Cc4ccc(O)c5c4C2(CCN3CC2CC2)[C@H]1O5", "values": [
      {"measurement": "Ki", "setting": "[1]", "value": 170, "unit": "nM"},
      {"measurement": "Selectivity ratio", "setting": "[2]", "value": 6.4},
      {"measurement": "Ki", "setting": "Mu-type opioid receptor", "value": 110, "unit": "nM"}
    ]}
  ]
}
